Activity calls are given as the source filed them. The calls are words filed in the database; no cut-off is given here.
Legend:
Neutrophil [1] = test: Antiinflammatory activity in Wistar rat neutrophils assessed as reduction of LPS-stimulated TNFalpha production at 100 uM after 18 hrs by ELISA; type: functional, cell-based
In short: (§1)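 Rat peritoneal neutrophils elicited by intraperitoneal oyster glycogen, 1 × 10⁶ cells, incubated 18 h at 37 °C in 5% CO2 in medium alone (basal) or with LPS, with compounds in HBSS added at the same time. Supernatant frozen at −80 °C. TNF-α and PGE2 quantified by ELISA in pg/ml. Compared against HBSS-treated cells. Mean ± s.e.m. of 4 independent assays.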

Neutrophil [2] = test: Antiinflammatory activity in Wistar rat neutrophils assessed as reduction of TNFalpha production at 100 uM after 18 hrs by ELISA; type: functional, cell-based; in short: as §1
Neutrophil [3] = test: Antiinflammatory activity in Wistar rat neutrophils assessed as inhibition of LPS-stimulated PGE2 production at 100 uM after 18 hrs by ELISA; type: functional, cell-based
In short: (§2)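 Glycogen-elicited peritoneal neutrophils from male Wistar rats, 1 × 10⁶ cells, 18 h at 37 °C in 5% CO2 with or without E. coli LPS (serotype 026:B6). Compounds given at the same time, dissolved in HBSS; HBSS-treated cells serve as control. Nitrite measured by Griess reaction (absorbance at 550 nm, 10 min). PGE2 measured by ELISA in supernatant stored frozen at −80 °C. Mean ± s.e.m. of 4 independent assays.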

Neutrophil [4] = test: Inhibition of iNOS expression in Wistar rat neutrophils assessed as reduction of NO production after 18 hrs by Western blot analysis; type: functional, cell-based
In short: (§3)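 Glycogen-elicited Wistar rat neutrophils, 1 × 10⁶ cells, incubated 18 h with LPS plus compound or control. Protein: homogenate in 50 mM Tris pH 7.4 with PMSF, 50 µg run on 7% SDS-PAGE, blocked with casein, mouse monoclonal anti-iNOS at 500 ng/mL, HRP chemiluminescence, densitometry normalized to β-actin. mRNA: real-time PCR against GAPDH, quantified by the Liu and Saint method. Mean ± s.e.m. of 4 independent assays.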

Neutrophil [5] = test: Inhibition of LPS-induced iNOS expression in Wistar rat neutrophils assessed as reduction of NO production after 18 hrs by Western blot analysis; type: functional, cell-based; in short: as §3
[6] = Cytotoxicity against Wistar rat neutrophils assessed as cell viability; type: cell-based, Neutrophil; details: read-out: Activity
[7] = Induction of apoptosis in Wistar rat neutrophils; type: cell-based; details: neutrophil
Neutrophil [8] = test: Antiinflammatory activity in Wistar rat neutrophils assessed as inhibition of LPS-stimulated PGE2 production at 1000 uM after 18 hrs by ELISA; type: functional, cell-based; in short: as §2
Neutrophil [9] = test: Antiinflammatory activity in Wistar rat neutrophils assessed as inhibition of LPS-stimulated NO production at 10 to 100 uM after 18 hrs by Griess method; type: functional, cell-based; in short: as §2
[10] = biological target: T1, Nitric oxide synthase 3 (Rattus norvegicus) (UniProt Q62600); test: Inhibition of eNOS in rat PMEC assessed as reduction in nitrite level at 100 uM after 48 hrs by Griess method
T1 sequence (whole entry): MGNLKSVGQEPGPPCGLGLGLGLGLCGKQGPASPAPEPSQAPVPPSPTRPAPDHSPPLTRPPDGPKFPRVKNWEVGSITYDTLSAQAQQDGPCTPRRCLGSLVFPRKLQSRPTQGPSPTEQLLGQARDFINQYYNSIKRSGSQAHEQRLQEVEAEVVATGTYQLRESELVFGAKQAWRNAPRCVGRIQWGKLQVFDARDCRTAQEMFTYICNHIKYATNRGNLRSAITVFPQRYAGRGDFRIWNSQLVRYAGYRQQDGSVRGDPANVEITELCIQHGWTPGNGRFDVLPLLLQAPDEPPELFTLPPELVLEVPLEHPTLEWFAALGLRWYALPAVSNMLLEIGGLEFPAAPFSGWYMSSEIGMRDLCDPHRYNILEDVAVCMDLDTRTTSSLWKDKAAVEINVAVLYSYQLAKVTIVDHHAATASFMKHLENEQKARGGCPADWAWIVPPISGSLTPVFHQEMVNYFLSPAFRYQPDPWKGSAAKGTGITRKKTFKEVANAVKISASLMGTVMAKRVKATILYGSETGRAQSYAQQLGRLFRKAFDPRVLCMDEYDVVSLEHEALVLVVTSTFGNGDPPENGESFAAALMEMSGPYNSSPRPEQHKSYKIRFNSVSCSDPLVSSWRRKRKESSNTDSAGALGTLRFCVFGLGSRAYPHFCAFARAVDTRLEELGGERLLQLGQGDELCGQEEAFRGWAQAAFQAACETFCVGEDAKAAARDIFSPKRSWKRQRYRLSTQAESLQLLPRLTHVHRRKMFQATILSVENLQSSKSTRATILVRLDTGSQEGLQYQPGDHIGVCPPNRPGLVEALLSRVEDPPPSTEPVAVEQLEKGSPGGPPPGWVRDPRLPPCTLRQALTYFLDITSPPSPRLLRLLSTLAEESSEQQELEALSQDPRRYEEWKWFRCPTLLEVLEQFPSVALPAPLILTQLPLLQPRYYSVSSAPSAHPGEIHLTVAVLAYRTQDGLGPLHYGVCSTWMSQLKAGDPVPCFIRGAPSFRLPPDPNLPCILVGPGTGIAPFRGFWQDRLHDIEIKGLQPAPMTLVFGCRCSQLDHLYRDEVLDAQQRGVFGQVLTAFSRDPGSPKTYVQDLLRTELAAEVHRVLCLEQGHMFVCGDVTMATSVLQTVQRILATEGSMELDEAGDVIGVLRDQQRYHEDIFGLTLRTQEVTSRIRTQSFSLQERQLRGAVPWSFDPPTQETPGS
In short: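 Primary microvascular endothelial cells from rat cremaster muscle explants, grown in DMEM with 20% fetal calf serum and used at confluence after subculture. Incubated 48 h at 37 °C in 5% CO2 without LPS, with coumarin compounds or L-NAME at 100 µM. Nitrite in supernatant measured by Griess reaction at 550 nm. Mean ± s.e.m. of 4 independent assays.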

[11] = biological target: Nitric oxide synthase, inducible (Rattus norvegicus) (UniProt Q06518); test: Inhibition of iNOS in LPS-stimulated Wistar rat neutrophils assessed as decrease in total NOS activity at 100 uM after 18 hrs by enzymatic assay
Sequence of Nitric oxide synthase, inducible (Rattus norvegicus) (Q06518 whole entry): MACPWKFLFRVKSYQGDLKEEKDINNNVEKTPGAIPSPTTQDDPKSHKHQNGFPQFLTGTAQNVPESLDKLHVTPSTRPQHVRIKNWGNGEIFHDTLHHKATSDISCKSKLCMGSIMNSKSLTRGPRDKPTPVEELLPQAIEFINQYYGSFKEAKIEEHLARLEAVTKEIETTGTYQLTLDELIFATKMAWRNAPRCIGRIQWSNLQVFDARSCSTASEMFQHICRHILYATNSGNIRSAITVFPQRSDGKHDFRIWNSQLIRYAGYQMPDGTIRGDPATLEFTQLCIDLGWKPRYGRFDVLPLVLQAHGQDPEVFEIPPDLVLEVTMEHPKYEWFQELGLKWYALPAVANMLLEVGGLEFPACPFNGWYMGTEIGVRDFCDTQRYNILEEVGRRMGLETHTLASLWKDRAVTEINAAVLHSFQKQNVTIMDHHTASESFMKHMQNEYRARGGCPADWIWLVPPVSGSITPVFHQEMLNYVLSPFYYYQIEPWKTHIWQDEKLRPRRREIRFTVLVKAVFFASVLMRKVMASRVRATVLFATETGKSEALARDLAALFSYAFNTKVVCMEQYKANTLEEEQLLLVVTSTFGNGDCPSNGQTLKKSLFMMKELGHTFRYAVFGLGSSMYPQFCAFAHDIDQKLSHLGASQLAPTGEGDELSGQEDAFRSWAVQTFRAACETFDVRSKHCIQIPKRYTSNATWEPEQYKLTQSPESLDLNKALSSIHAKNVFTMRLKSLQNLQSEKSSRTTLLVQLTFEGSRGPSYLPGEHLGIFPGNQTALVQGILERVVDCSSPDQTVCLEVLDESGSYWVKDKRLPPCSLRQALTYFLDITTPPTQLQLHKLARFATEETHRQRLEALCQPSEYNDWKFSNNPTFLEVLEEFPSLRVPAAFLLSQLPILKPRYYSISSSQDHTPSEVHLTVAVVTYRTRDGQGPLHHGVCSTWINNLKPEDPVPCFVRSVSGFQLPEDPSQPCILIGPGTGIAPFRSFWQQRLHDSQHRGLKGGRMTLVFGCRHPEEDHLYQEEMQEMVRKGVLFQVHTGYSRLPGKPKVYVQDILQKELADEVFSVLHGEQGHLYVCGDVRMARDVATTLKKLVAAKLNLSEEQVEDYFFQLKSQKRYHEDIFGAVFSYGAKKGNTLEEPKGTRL
In short: (§4)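 Neutrophils treated 18 h with LPS and compound, then homogenized in cold 50 mM Tris-HCl pH 7.4 with 1 mM PMSF and 1 mM L-citrulline. Homogenates incubated 30 min at 37 °C with 1 mM NADPH. Activity expressed as pmol L-citrulline/min/mg protein, with protein by Bradford. Calcium-independent (iNOS) activity defined by omitting CaCl2 and adding 1 mM EGTA; 1 mM L-NAME used as control. Mean ± s.e.m., n = 4.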

[12] = Induction of necrosis in Wistar rat neutrophils; type: cell-based; details: neutrophil
[13] = biological target: Nitric oxide synthase, inducible (Rattus norvegicus) (UniProt Q06518); test: Inhibition of iNOS activity in LPS-stimulated Wistar rat neutrophils at 100 uM after 18 hrs by enzymatic assay; in short: as §4
[14] = Induction of PGE2 production in Wistar rat neutrophils at 100 uM after 18 hrs by ELISA; type: cell-based; details: neutrophil; in short: as §1
Neutrophil [15] = test: Antiinflammatory activity in Wistar rat neutrophils assessed as inhibition of LPS-stimulated TNFalpha production at 1000 uM after 18 hrs by ELISA; type: functional, cell-based; in short: as §1
Neutrophil [16] = test: Inhibition of LPS-induced iNOS gene expression in Wistar rat neutrophils assessed as decrease in mRNA level after 18 hrs by real-time PCR analysis; type: functional, cell-based; in short: as §3
Neutrophil [17] = test: Inhibition of LPS-induced cytoplasmic iNOS expression in Wistar rat neutrophils assessed as decrease in protein level after 18 hrs by Western blot analysis; type: functional, cell-based; in short: as §3
Rattus norvegicus = test: Antiinflammatory activity in LPS-induced rat subcutaneous dorsal inflamed tissue assessed as reduction of neutrophil recruitment at 50 mg/kg, ip after 4 hrs post LPS challenge by Giemsa staining; type: functional, organism-based; set-up: dose 50 mg/kg
In short: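 Rat dorsal air pouch: 10 mL sterile air injected subcutaneously, refilled with 10 mL on day 7. On day 10, 50 mg/kg in 1 mL sterile PBS was given intraperitoneally (per methods) at the same time as LPS (1.5 mg/mL) was injected into the pouch; controls got PBS. Exudate leukocytes were counted 4 h later by Neubauer chamber and dyed smears. Mean ± s.e.m., 3 animals/group.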

[18] = Inhibition of LPS-stimulated NO production in Wistar rat neutrophils at 10 uM after 18 hrs by Griess method; details: neutrophil
[19] = Induction of TNFalpha production in Wistar rat neutrophils at 100 uM after 18 hrs by ELISA relative to vehicle-treated control; type: cell-based; details: neutrophil; in short: as §1

SMILES	Activity (Neutrophil [1])	Activity (Neutrophil [2])	inhibition (Neutrophil [3])	inhibition (Neutrophil [4])	inhibition (Neutrophil [5])	viability [6] [%]	Activity [7]	inhibition (Neutrophil [8])	inhibition (Neutrophil [9])	inhibition [10]	inhibition [11]	Activity [12]	inhibition [13]	Activity [14]	inhibition (Neutrophil [15])	inhibition (Neutrophil [16])	inhibition (Neutrophil [17])	Activity (Rattus norvegicus)	Activity [18]	Activity [19]
CCCCCCCCn1cc(-c2cc3ccccc3oc2=O)nn1	inactive	inactive	inactive	Active	Active	> 90	Non-toxic	inactive	Active	inactive	Active	Non-toxic	Active	Toxic	inactive	–	–	–	–	–
COC(=O)[C@@H](N)CCCNC(=N)N[N+](=O)[O-]	–	–	–	–	–	–	–	–	–	Active	–	–	–	–	–	–	–	–	–	–
O=c1oc2ccccc2cc1-c1cn(-c2ccccc2)nn1	inactive	inactive	inactive	Active	Active	> 90	Non-toxic	inactive	Active	inactive	Active	Non-toxic	Active	–	inactive	Active	Active	Active	–	–
CCCCCCn1cc(-c2cc3ccccc3oc2=O)nn1	inactive	inactive	inactive	Active	Active	> 90	Non-toxic	inactive	–	Active	Active	Non-toxic	Active	–	inactive	–	–	–	Toxic	Toxic
N=C(N)NN	–	–	–	–	–	–	–	–	–	–	–	–	–	–	–	–	–	Active	–	–
CCCCCCCCCCn1cc(-c2cc3ccccc3oc2=O)nn1	inactive	inactive	inactive	Active	Active	> 90	Non-toxic	inactive	Active	inactive	Active	Non-toxic	Active	Toxic	inactive	–	–	–	–	–

— ChEMBL document CHEMBL2151034, “Synthesis, biological evaluation and molecular docking studies of 3-(triazolyl)-coumarin derivatives: effect on inducible nitric oxide synthase” (Eur J Med Chem, 2012)
